According to ChEMBL document CHEMBL1154829, “Iridoids from Fraxinus excelsior with adipocyte differentiation-inhibitory and PPARalpha activation activity” (2010):
Calls of active or inactive are those of the source. No cut-off for these calls is given here.

How the values were obtained:
[1] = tested on: 3T3-L1; test: Inhibition of adipocyte differentiation in mouse 3T3L1 cells assessed as inhibition of 2 deoxy-D[3H]glucose uptake at 0.05 mg/ml […] by scintillation counter relative to control; assay type: functional
[2] = tested on: 3T3-L1; test: Inhibition of adipocyte differentiation in mouse 3T3L1 cells assessed as inhibition of 2 deoxy-D[3H]glucose uptake at 0.2 mg/ml […] by scintillation counter relative to control; assay type: functional
[3] = tested on: 3T3-L1; test: Inhibition of adipocyte differentiation in mouse 3T3L1 cells assessed as inhibition of 2 deoxy-D[3H]glucose uptake at 0.5 mg/ml after 15 mins by scintillation counter relative to control; assay type: functional
[4] = tested on: 3T3-L1; test: Inhibition of adipocyte differentiation in mouse 3T3L1 cells assessed as inhibition of 2 deoxy-D[3H]glucose uptake at 1 mg/ml […] by scintillation counter relative to control; assay type: functional
[5] = molecular target: T1, Peroxisome proliferator-activated receptor alpha (Homo sapiens) (UniProt Q07869); test: Activation of PPARalpha transfected into HEK cells at 100 uM by luciferase assay; assay type: cell-based; settings: HEK293
T1 sequence (whole entry): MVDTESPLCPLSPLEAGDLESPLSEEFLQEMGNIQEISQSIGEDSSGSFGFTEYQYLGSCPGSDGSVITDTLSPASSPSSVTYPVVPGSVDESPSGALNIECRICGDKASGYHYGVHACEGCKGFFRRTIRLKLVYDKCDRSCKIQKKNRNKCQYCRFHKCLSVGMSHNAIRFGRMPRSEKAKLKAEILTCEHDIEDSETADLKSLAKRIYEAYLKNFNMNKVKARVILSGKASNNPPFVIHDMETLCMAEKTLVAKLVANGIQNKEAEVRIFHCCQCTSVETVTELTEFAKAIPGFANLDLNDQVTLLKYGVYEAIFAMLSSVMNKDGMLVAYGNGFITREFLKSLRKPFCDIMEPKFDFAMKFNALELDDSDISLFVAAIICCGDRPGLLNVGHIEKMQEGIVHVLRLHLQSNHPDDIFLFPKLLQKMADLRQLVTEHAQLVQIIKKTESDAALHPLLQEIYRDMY
Procedure, shortened: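 HEK cells in DMEM with 10% FBS, 1% penicillin-streptomycin and 2 mM L-glutamine at 37 °C, 5% CO2. Seeded at 80 000/well 24 h before PEI transfection (1 µg plasmid, 4 h). Compounds dissolved in DMSO and added in supplemented DMEM for 48 h. Lysate luciferase read by luminometer, normalized to β-gal, relative to DMSO control. Three independent runs; mean ± SD.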

[6] = molecular target: T2, Solute carrier family 2, facilitated glucose transporter member 4 (Homo sapiens) (UniProt P14672); test: Stimulation of GLUT4 glucose transport
T2 sequence (whole entry): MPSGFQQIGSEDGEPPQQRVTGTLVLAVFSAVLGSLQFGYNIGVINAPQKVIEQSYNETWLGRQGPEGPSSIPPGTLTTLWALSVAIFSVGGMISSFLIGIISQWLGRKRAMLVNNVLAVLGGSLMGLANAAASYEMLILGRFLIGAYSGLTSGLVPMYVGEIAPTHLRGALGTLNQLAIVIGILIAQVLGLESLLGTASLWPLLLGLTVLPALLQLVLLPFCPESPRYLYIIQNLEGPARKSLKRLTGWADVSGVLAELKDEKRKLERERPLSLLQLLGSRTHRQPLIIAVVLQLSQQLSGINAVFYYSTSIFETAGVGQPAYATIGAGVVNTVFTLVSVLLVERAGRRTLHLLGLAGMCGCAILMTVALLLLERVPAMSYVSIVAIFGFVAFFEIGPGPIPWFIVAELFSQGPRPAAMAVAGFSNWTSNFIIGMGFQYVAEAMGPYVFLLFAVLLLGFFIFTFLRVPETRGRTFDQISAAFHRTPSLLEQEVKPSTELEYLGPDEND

[7] = tested on: 3T3-L1; test: Inhibition of adipocyte differentiation in mouse 3T3L1 cells assessed as inhibition of 2 deoxy-D[3H]glucose uptake at 0.01 mg/ml […] by scintillation counter relative to control; assay type: functional
[8] = tested on: 3T3-L1; test: Inhibition of adipocyte differentiation in mouse 3T3L1 cells assessed as inhibition of 2 deoxy-D[3H]glucose uptake at 0.1 mg/ml […] by scintillation counter relative to control; assay type: functional

Row | Structure (SMILES) | inhibition at 50 µg/mL [1] | inhibition at 200 µg/mL [2] | inhibition at 500 µg/mL [3] | inhibition at 1000 µg/mL [4] | Activity [5] | activation [6] | inhibition at 10 µg/mL [7] | inhibition at 100 µg/mL [8]
1 | O=C(O)C1CN2C(N1)[C@H](O)[C@@H](O)[C@H](O)[C@H]2CO (stereo partly drawn) | 2.3% | -8.3% | -10.4% | -2.1% | 21% | inactive |  | 
2 | C/C=C1/[C@H](O[C@@H]2O[C@H](CO)[C@@H](O)[C@H](O[C@@H]3O[C@H](CO)[C@@H](O)[C@H](O)[C@H]3O)[C@H]2O)OC=C(C(=O)OC)[C@H]1CC(=O)Oc1ccc(CCO)cc1 | -17.1% |  |  |  |  |  | 77.6% | -49.7%
3 | C/C=C1\[C@H](O[C@@H]2O[C@H](CO)[C@@H](O)[C@H](O)[C@H]2O)OC=C(C(=O)OC)[C@H]1CC(=O)O | -34.8% |  |  |  |  | inactive | -7.9% | -85.2%
4 | C/C=C1/[C@H](O[C@@H]2O[C@H](CO[C@@H]3O[C@H](CO)[C@@H](O)[C@H](O)[C@H]3O)[C@@H](O)[C@H](O)[C@H]2O)OC=C(C(=O)OC)[C@H]1CC(=O)OC [EXCELSIDE A] | 30.9% |  |  |  |  | inactive | 102% | -16.6%
5 | C/C=C1/[C@H](O[C@@H]2O[C@H](CO[C@@H]3O[C@H](CO)[C@@H](O)[C@H](O)[C@H]3O)[C@@H](O)[C@H](O)[C@H]2O)OC=C(C(=O)OC)[C@H]1CC(=O)OCCc1ccc(O)cc1 [EXCELSIDE B] | -16.7% | -30.8% | -22.7% | -24.3% | 24.8% | inactive |  | 
6 | C/C=C1/[C@H](O[C@@H]2O[C@H](CO)[C@@H](O)[C@H](O)[C@H]2O)OC=C(C(=O)OC)[C@H]1CC(=O)OCCc1ccc(O)cc1 [LIGSTROSIDE] | -76.4% |  |  |  |  | inactive | -9.3% | -9.8%
7 | C/C=C1\C(CC(=O)OC[C@H]2O[C@@H](OCCc3ccc(O)cc3)[C@H](O)[C@@H](O)[C@@H]2O)C(C(=O)OC)=CO[C@H]1O[C@@H]1O[C@H](CO)[C@@H](O)[C@H](O)[C@H]1O (stereo partly drawn) [NUZHENIDE] | -15.2% | -28.3% | -27.9% | -38.2% | 12.2% | inactive |  | 
8 | C/C=C1\[C@H](O[C@@H]2O[C@H](CO)[C@@H](O)[C@H](O)[C@H]2O)OC=C(C(=O)OC)[C@H]1CC(=O)OC [OLEOSIDE DIMETHYL ESTER] | -7.3% |  |  |  | 27.9% | inactive | 78.2% | -81%
